Hits are enriched below; roughly 2.3% of the tested compounds scored in any of these assays.
TRPC6 activator: mouse TRPC6 channel activators, primary screen, cell-based, HEK293, membrane potential dye | HEK293-TRPC6 membrane potential dye fluorescence; active compounds read high | actives 0.13% (n = 310,000) | Short transient receptor potential channel 6 (Mus musculus), Q61143 | B-score at 10 µM;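 active = B-score of the integrated fluorescence ratio above library mean plus 3 SD, and starting fluorescence ratio within library mean plus 5 SD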;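 also: higher score means more depolarization so channel activation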
Target sequence (Q61143 whole entry, looked up): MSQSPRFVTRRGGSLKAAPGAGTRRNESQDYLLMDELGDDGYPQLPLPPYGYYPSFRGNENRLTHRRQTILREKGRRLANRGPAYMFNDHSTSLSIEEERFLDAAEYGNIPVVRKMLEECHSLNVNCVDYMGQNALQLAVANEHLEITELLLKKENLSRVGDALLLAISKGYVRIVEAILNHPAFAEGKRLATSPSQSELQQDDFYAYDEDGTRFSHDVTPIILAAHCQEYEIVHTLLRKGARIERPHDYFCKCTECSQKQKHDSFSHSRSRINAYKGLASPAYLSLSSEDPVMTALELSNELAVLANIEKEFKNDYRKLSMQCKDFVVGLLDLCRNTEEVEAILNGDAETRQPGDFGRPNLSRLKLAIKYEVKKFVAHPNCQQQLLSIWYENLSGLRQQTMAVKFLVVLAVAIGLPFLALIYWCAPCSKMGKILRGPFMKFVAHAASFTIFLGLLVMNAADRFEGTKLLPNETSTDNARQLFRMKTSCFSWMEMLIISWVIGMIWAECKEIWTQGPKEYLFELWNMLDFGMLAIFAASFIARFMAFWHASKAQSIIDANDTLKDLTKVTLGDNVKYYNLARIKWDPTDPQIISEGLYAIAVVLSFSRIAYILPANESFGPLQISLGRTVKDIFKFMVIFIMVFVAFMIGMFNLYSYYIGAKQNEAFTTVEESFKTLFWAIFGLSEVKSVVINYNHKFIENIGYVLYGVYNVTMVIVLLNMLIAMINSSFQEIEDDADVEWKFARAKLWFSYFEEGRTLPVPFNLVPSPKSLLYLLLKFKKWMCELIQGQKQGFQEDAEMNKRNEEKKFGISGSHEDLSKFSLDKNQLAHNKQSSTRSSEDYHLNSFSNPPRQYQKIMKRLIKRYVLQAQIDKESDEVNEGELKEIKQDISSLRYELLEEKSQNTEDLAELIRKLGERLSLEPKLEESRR
TRPC6 inh: mouse TRPC6 channel inhibitors, primary screen, cell-based, HEK293, membrane potential dye; Short transient receptor potential channel 6 (Mus musculus), Q61143; actives 1.1% (n = 310,000); ACh-evoked depolarization; active compounds read low; AID 2553, 2010; B-score at 10 µM;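 active = B-score under library mean minus 3 SD, initial fluorescence not abnormally high, positive integrated signal ratio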;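 also: B-score derived from integrated fluorescence ratio over the kinetic read; more negative B-score means stronger inhibition of depolarization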
TRPC4 agonist: activators of mouse TRPC4 channel, primary screen, Fluo4 calcium, HEK293 TRPC4beta/mu-opioid cells. actives 0.49% (n = 310,000). Fluo4 calcium fluorescence; active compounds read high. B-score at 10 µM;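 active = B-score above 5 SD of library B-scores, and initial fluorescence ratio not above library mean plus 5 SD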;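 also: positive B-score marks a calcium rise read as TRPC4 activation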
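System – HEK293 cells stably co-expressing mouse TRPC4beta and mu-opioid receptor · Signal – Fluo4 calcium-sensitive dye fluorescence, kinetic, 1 Hz baseline · Benchmarks – buffer (low) and maximal DAMGO (high) · Read-out – B score of integrated fluorescence ratio per well · Incubation – dye loading 45 min room temperature, 110 s kinetic read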
Yeast superoxide: reduction of superoxide in aged yeast, primary screen, HTS; S. cerevisiae aged cells, superoxide DHE fluorescence; active compounds read low; superoxide response (% of plate mean), % at 10 µM; actives 0.18% (n = 330,000); AID 2690, 2010;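 active = superoxide response under a set limit, about three screen SD below normal, cut at about 65% in these data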;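 also: yeast aged for seven days with compound at 30 °C before DHE staining; 100% = average MFI of all compound-treated wells on the plate with controls excluded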
TRPC4 PAM: positive allosteric modulators of TRPC4, primary screen, cell-based, mouse TRPC4beta, HEK293 mu-opioid, Fluo-4 calcium. Short transient receptor potential channel 4 (Mus musculus), Q9QUQ5. DAMGO EC20, Fluo-4 Ca2+ flux; active compounds read high. B-score at 10 µM. actives 0.42% (n = 310,000). AID 2227, 2009;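 active = B-score of calcium response area above 5 SD of library B-scores, with initial fluorescence ratio within 5 SD of library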;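 also: B-score of integrated fluorescence ratio over time as area under calcium response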
TRPC4 block: inhibitors of mouse TRPC4 channel, primary screen, Fluo4 calcium, HEK293 TRPC4beta/mu-opioid cells; Short transient receptor potential channel 4 (Mus musculus), Q9QUQ5; DAMGO-evoked Fluo4 calcium flux; active compounds read low; B-score at 10 µM; actives 0.39% (n = 300,000);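 active = B-score over 3 SD under the library average, no early fluorescence shift, positive overall ratio signal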
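Assay system: TRPC4beta/mu-opioid receptor HEK293 cell line; compound dosing: single concentration per test compound; detection: Fluo4 Ca2+ flux fluorescence; evaluation: per-well B score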
TRPC4 sel inh 2: second selectivity test of TRPC6 inhibitors: effect on mouse TRPC4. HEK293 TRPC4/MOR, membrane potential dye fluorescence; channel activated by saturating DAMGO dose. shares compounds with TRPC6 inh. inhibition, % at 10 µM. actives 42% (n = 920). AID 2776;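 active = compounds whose fluorescence signal differed from control wells by over 3 SD, either direction, in both duplicate plates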
TRPC4 spec: mouse TRPC4 modulation by TRPC6 hits, confirmation, selectivity assay for TRPC6 inhibitor project, cell-based, HEK293 TRPC4/mu-opioid, membrane potential dye | shares compounds with TRPC6 inh | membrane potential fluorescence | activity change, negative = inhibition, % at 10 µM | actives 61% (n = 920) | AID 2777, 2010;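 active = rise or fall in signal beyond 3 SD of buffer-only wells in both replicate plates, either sign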;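 also: integrated kinetic ratio of fluorescence range over baseline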
HEK293 MPD ctr 2-1: nonspecific membrane potential effects, parental HEK293, confirmation, counter-screen for TRPC6 inhibitor project, cell-based, second counter screen. shares compounds with TRPC6 inh. parental HEK293 membrane potential dye fluorescence; maximal acetylcholine challenge after compound addition. signal change vs control, % at 10 µM. actives 31% (n = 920). AID 2779, 2010;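 active = membrane potential signal moving either way by over 3 SD of the maximum-effect control, in both duplicate plates, meaning non-specific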
HEK293 MPD ctr-1: membrane potential modulation in parental HEK293, confirmation, counter-screen for TRPC6 inhibitor project, cell-based; shares compounds with TRPC6 inh; actives 60% (n = 920); membrane potential signal change, % at 10 µM; AID 2780, 2010; parental HEK293 membrane potential dye fluorescence;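 active = membrane potential signal shifting up or down by more than 3 SD of buffer-only wells, on both duplicate plates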
HEK293 MPD ctr-2: parental HEK293 membrane potential modulation, confirmation, counter-screen for TRPC6 modulator project, cell-based | shares compounds with TRPC6 inh | actives 51% (n = 2,400) | AID 488924, 2010 | membrane potential dye fluorescence | membrane potential signal change, % at 10 µM;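 active = membrane potential signal moves up or down beyond 5 SD from buffer-only wells, on both duplicate plates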
HEK293 MPD ctr 2-2: parental HEK293 nonspecific activity of TRPC6 modulators, second screen. membrane potential dye fluorescence; after compound, maximal acetylcholine stimulation. AID 488926. actives 14% (n = 2,400). inhibition, % at 10 µM. shares compounds with TRPC6 inh;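 active = membrane potential signal drops by more than 5 SD from the mean control signal, in both duplicate plates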;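 also: plate controls were acetylcholine ECmax control wells for no effect and buffer only wells for full effect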
TRPC4 ctr mod: TRPC4 modulation by TRPC6 hit compounds, confirmation, selectivity assay for TRPC6 modulator project, cell-based, HEK293 TRPC4/mu-opioid, membrane potential dye, mouse | shares compounds with TRPC6 inh | percent change from control (negative = decrease, positive = increase), % at 10 µM | actives 69% (n = 2,400) | membrane potential fluorescence | AID 488927, 2010;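 active = membrane potential signal moved up or down beyond 5 SD of buffer control wells, in both duplicate plates, actives on both sides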;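 also: plate controls were assay buffer wells for no effect and DAMGO maximal-effect wells for full effect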
TRPC4/MOR inh 2: mouse TRPC4 off-target activity of TRPC6 modulators, second screen | actives 55% (n = 2,400) | inhibition, % at 10 µM | HEK293 TRPC4/mu-opioid, membrane potential dye fluorescence; stimulated with maximal-effect DAMGO | shares compounds with TRPC6 inh | AID 488928;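 active = drop in membrane potential signal beyond 5 SD of the control wells in both duplicate plates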;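 also: TRPC4 counter screen for TRPC6 hits run under conditions tuned for TRPC6 not TRPC4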
TRPC6 inh conf: mouse TRPC6 channel inhibitors, confirmation, HEK293 cells, membrane potential dye, duplicate. shares compounds with TRPC6 inh. ACh-evoked depolarization. inhibition, % at 10 µM. actives 43% (n = 3,300). AID 488960, 2010;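 active = fluorescence ratio falls more than 5 SD below the full-stimulation control mean, in both duplicate runs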;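 also: integrated fluorescence ratio of peak minus minimum over baseline after agonist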
TRPC6 act confirm: mouse TRPC6 channel activators, confirmation, HEK293 cells, membrane potential dye, duplicate; shares compounds with TRPC6 inh; HEK293-TRPC6 membrane potential dye fluorescence, FDSS; activation, % at 10 µM; actives 11% (n = 2,800);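 active = ratio signal rise beyond 5 SD above unstimulated control wells' mean, seen in both duplicate runs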;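 also: plate controls were buffer EC0 wells for no effect and acetylcholine ECmax response for full effect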
Numbers without * were called inactive; i = inactive; nt = no result given.

SMILES | TRPC6 activator | TRPC6 inh | TRPC4 agonist | Yeast superoxide | TRPC4 PAM | TRPC4 block | HEK293 MPD ctr-2 | HEK293 MPD ctr 2-2 | TRPC4 ctr mod | TRPC4/MOR inh 2 | TRPC6 inh conf | TRPC6 act confirm | others
CC(=O)Nc1ccc2nc(NS(=O)(=O)c3ccc(C)cc3)sc2c1 | i | i | i | 87.5 | i | i | nt | nt | nt | nt | nt | nt
CC1CC(C)(C)N(C(=O)CN2C(=O)c3ccccc3C2=O)c2ccccc21 (stereo not given) | i | -5.06* | 158* | 94.7 | i | -7* | 183.0%* | i | 41.5%* | i | i | nt
O=C1c2cccc3c(N4CCCCC4)ccc(c23)C(=O)N1CCO | 12.2* | i | i | 103.9 | i | i | 937.0%* | 143.5%* | 218.0%* | 121.5%* | i | 180.5%*
CCOc1ccc(NS(=O)(=O)c2ccc(C(=O)NCc3ccncc3)cc2)cc1 | i | i | i | 101.0 | i | i | nt | nt | nt | nt | nt | nt
Cc1ccc(-n2ccnc2SCC(=O)N(CC(C)C)C2CCS(=O)(=O)C2)c(C)c1 (stereo not given) | i | i | i | 112.1 | i | i | nt | nt | nt | nt | nt | nt
COc1ccc(NS(=O)(=O)c2cccc(C(=O)NCC(c3ccco3)N(C)C)c2)cc1 (stereo not given) | i | i | i | 114.8 | i | i | nt | nt | nt | nt | nt | nt
Cc1cc(C(C)(C)C)ccc1OCCn1ccnc1 | i | i | i | 107.7 | i | i | nt | nt | nt | nt | nt | nt
CCCCN(CC)CCNC(=O)c1cc2c(=O)[nH]c3ccc(C)cc3c2s1 | i | -6.27* | i | 106.1 | i | i | 186.5%* | i | 35.0%* | i | 59.5%* | nt
O=C(c1ccco1)N1CCN(S(=O)(=O)c2ccc(Oc3ccccc3)cc2)CC1 | i | -12.7* | i | 113.0 | i | i | nt | nt | nt | nt | i | i | TRPC4 sel inh 2=i;TRPC4 spec=2.1%*;HEK293 MPD ctr 2-1=232.5%*;HEK293 MPD ctr-1=1.1%*
COc1cccc2sc3ccc(NCCC4CCCN4C)cc3c(=O)c12 (stereo not given) | i | -6.81* | i | 99.2 | i | i | nt | nt | nt | nt | i | nt | TRPC4 sel inh 2=65.0%*;TRPC4 spec=20.9%*;HEK293 MPD ctr 2-1=i;HEK293 MPD ctr-1=17.3%*
CCOc1cc(CNCCO)cc(Br)c1OCc1ccc(Cl)cc1 | i | i | i | 108.2 | i | i | nt | nt | nt | nt | nt | nt
CCc1ccc(C(C(=O)NC(C)(C)CC)N(Cc2ccco2)C(=O)Cn2nnc3ccccc32)cc1 (stereo not given) | i | i | i | 94.5 | i | i | nt | nt | nt | nt | nt | nt
Cc1ccc2nc(N=C(N)N)nc(C)c2c1 | i | -9.43* | i | 96.8 | i | i | -196.5%* | i | -35.5%* | 64.0%* | 37.0%* | i
COc1ccc(-c2nc3n(c(=O)c2C#N)CCCS3)cc1 | i | i | i | 106.3 | i | i | nt | nt | nt | nt | nt | nt
CCOC(=O)c1ccc(NC(=O)CC2COc3ccccc3O2)cc1 (stereo not given) | i | -7.4* | i | 93.5 | i | i | nt | nt | nt | nt | i | i | TRPC4 sel inh 2=i;TRPC4 spec=i;HEK293 MPD ctr 2-1=i;HEK293 MPD ctr-1=i
CCCCCCN1C=CC=C/C1=C\C=C(C#N)C#N | 13.1* | i | i | 96.5 | i | i | 253.0%* | i | 75.0%* | i | i | 101.5%*
O=C(NNS(=O)(=O)c1ccc(F)cc1)C1CCN(Cc2cccc(F)c2)CC1 | i | -5.02* | i | 99.8 | i | i | i | i | i | i | i | i
CCc1ccc2c(c1)C(C)=CC(C)(C)N2 | i | i | i | 95.5 | i | i | nt | nt | nt | nt | nt | nt
COc1cccc(OCc2cc(C(=O)N(C)Cc3nc4ccccc4[nH]3)no2)c1 | i | i | i | 86.2 | i | i | nt | nt | nt | nt | nt | nt
OCCCNc1c2ccccc2nc2ccccc12 | i | -6.11* | i | 105.0 | i | -6* | -231.0%* | i | -36.0%* | 45.5%* | 37.0%* | i
COc1cccc(NC(=O)C(Sc2nnc(-c3ccncc3)n2-c2ccc(Cl)cc2)c2ccccc2)c1 (stereo not given) | i | i | i | 106.1 | i | i | nt | nt | nt | nt | nt | nt

Screening data deposited in PubChem by several laboratories.
